Bioassay records (PubChem)
Compounds with a hit are over-represented: about 2.8% of the library has one in this group of screens.
RORa activator = activators of human nuclear receptor RORA; CHO-K1 Gal4-RORA LBD luciferase reporter, luminescence; percent increase over mock-subtracted basal signal; activation, % at 10 µM; 65,000 tested, 1.5% active; AID 560;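 active means activation above the mean of all tested compounds plus 3 SD, cut at about 49% in these data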
MT1-MMP txn act = activates MT1-MMP transcription; HT1080 MT1-MMP promoter luciferase reporter, luminescence, overnight; hits give high values; activation factor at 10 µM; 86,000 tested, 0.16% active; AID 750;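 active means activation factor of at least 2 for MT1-MMP transcription at 10 µM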
SF-1 act = SF-1 (human) activation | CHO-K1 Gal4-SF-1 LBD luciferase reporter; % increase over DMSO SF-1-specific signal | 65,000 tested, 1.9% active | Q13285 | activation, % at 10 µM;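 active means activation above the mean activation of all tested compounds plus 3 SD, cut at about 50% in these data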
Target sequence (Q13285 whole entry, looked up, the tested form may be a part): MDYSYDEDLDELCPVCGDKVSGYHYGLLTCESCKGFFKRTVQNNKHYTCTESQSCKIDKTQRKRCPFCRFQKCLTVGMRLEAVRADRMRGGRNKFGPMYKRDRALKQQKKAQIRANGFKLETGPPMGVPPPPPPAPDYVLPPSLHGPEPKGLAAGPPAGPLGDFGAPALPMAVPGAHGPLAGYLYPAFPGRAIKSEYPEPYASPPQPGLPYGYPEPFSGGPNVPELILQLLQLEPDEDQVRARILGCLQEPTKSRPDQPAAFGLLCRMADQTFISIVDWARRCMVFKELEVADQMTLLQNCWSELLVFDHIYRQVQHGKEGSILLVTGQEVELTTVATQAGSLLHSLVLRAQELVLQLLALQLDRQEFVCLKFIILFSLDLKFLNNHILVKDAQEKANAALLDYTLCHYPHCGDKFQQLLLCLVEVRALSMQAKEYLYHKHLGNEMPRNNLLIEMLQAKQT
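Material: Transient Gal4-SF-1 LBD reporter, CHO-K1 | Input: 4,000 cells/well | Dosing: One dose, 10 µM compound, 1% DMSO | Incubation: 20 h compound treatment, 37 °C | Detection: SteadyLite luciferase luminescence | Evaluation: Percent activation relative to DMSO median and mock-transfected background | Benchmarks: DMSO-treated SF-1-transfected cells as negative, DMSO-treated mock-transfected cells lacking SF-1 as background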
Jurkat tox 60K = cytotoxicity toward Jurkat cells; AID 463; Jurkat E6.1 viability, ATP luminescence, 48 h; 56,000 tested, 1.2% active; inhibition, % at 4 µM;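 active means inhibition above the mean inhibition of all tested compounds plus 3 SD, cut at about 28% in these data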
HEK293 NFkB inh = lowers PMA/ionomycin-induced NF-kB signal in HEK293 cells; HEK-293 NF-kB luciferase reporter, luminescence; inhibition, % at 3 µM; 62,000 tested, 0.21% active;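 active means inhibition above the mean of all tested compounds plus 3 SD, cut at about 40% in these data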
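Timing: 1 h pretreatment, 16 h stimulation, 37 °C; system: HEK-293 cells with stable firefly luciferase reporter driven by four HIV NF-kB elements; doses: 3 µM once, 0.30% DMSO; measured by: luciferase luminescence; control set: DMSO and 10 µM reference inhibitor; repeats: single test; reagent: PMA plus ionomycin mix as NF-kB-activating stimulus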
Each line names hits and unclear results; the compound was inactive in the other large screens.

C=CCN1C(=Nc2cccnc2)SCC1(O)c1ccc(C)cc1 (centres undefined)	Jurkat tox 60K 39.2
O=C(CN(Cc1ccco1)C(=O)CNS(=O)(=O)c1ccccc1)NCc1ccccc1	none
CCCn1nnc(NC(=O)c2cccc(OCC)c2)n1	RORa activator 51.5, SF-1 act 66.2
COC(=O)c1ccccc1NC1OC(=O)c2ccccc21 (centres undefined)	none
c1ccc(Cn2c(SCc3nc4ccccc4s3)nnc2-c2ccco2)cc1	none
COC(=O)c1sc2nc(-c3ccco3)ccc2c1N	SF-1 act 66.3
O=C(NCc1ccccc1)c1c[nH]c2cc3c(cc2c1=O)OCCO3	MT1-MMP txn act 2.2 (no result: RORa activator, SF-1 act, Jurkat tox 60K, HEK293 NFkB inh)
Nc1nnc(C(=O)c2ccccc2N)s1	none
O=C1CC(c2cccs2)Sc2nc3ccccc3n21 (centres undefined)	SF-1 act 79.8
CCC(c1nnc(SCc2nc3ccccc3s2)n1Cc1ccccc1)N(C)C (centres undefined)	SF-1 act 61
N#CCCn1cc(/C=N/O)c(-c2ccc(-c3ccccc3)cc2)n1	SF-1 act 57, Jurkat tox 60K 43
Cc1cc(C(=O)COC(=O)c2n[nH]c3ccccc23)c(C)n1C	none (no result: MT1-MMP txn act)
CCOc1ccc(OCc2cccc(C(=O)N3CCOCC3)c2)cc1	HEK293 NFkB inh 50
Cc1ccc(-n2ncc3c(N4CCCC(C)C4)ncnc32)c(C)c1 (centres undefined)	SF-1 act 58.7
CCCCOc1ccc(C(=O)CCNC(C(=O)O)C(C)CC)cc1 (centres undefined)	none
CCOc1ccc(-n2c(SCC(=O)Nc3nccs3)nc3c(c2=O)SCC3)cc1	none
Cc1cc(C)n(-c2ccc(C(=O)Nc3ccc4c(c3)OCCO4)cc2)n1	RORa activator 75.3
CCOC(=O)Nc1ccc(C)cc1Br	none
Cc1nnc(SCc2nc3ccccc3s2)n1-c1ccccc1	RORa activator 76
CC(=O)c1cccc2c(O)c(C3=Nc4ccccc4C3=O)[nH]c12	MT1-MMP txn act 2.3 (no result: RORa activator, SF-1 act, Jurkat tox 60K, HEK293 NFkB inh)
O=c1c2[nH]c3ccc(F)cc3c2ncn1CCCN1CCOCC1	none
Cn1c(CSc2nc3ccccc3n2C)nc2ccccc21	none (no result: RORa activator, SF-1 act, Jurkat tox 60K, HEK293 NFkB inh)
O=c1cc(-c2ccccc2)[nH]c2nc3ccccc3n12	Jurkat tox 60K 47
CCC(=O)N1CCN(c2ccccc2NC(=O)Cc2ccc(Cl)cc2)CC1	none
CCOC(=O)N1CCN(S(=O)(=O)c2ccc(OCC)c(C)c2)CC1	none
O=C(OC1CCCCC1)c1ccc(NC(=O)c2ccco2)cc1	RORa activator 49, SF-1 act 60
O=C(Nc1nc2ccc(S(=O)(=O)N3CCCCC3)cc2s1)C1CCCO1 (centres undefined)	none
CCOC(=O)Nc1cc(OC)c(OC)cc1Cc1nccc2cc(OC)c(OC)cc12	none
Cc1c(OCC(=O)OC(C)C)ccc2c3c(c(=O)oc12)CCC3	none
Fc1cccc2sc(Nc3nnc(-c4ccco4)o3)nc12	none
CC(=O)N1c2ccccc2N(Cc2ccc(C)cc2C)C(=O)C1(C)C	Jurkat tox 60K 95.1
COc1ccc(-c2cc(C(=O)N3CCN(Cc4ccccc4)CC3)no2)cc1OC	none
Nc1nc(Nc2ccccc2)nc2ccccc12	none
COc1cc2c(O)c3c(c(-c4ccc5c(c4)OCO5)c2cc1OC)C(=O)OC3	Jurkat tox 60K 60.5
CNc1nc(N2CCc3ccccc32)ncc1F	SF-1 act 75.3
COCCNC(=O)c1cc(-c2cccc(OC)c2)on1	none
O=C(Nc1cccc(F)c1)c1c(F)c(F)c(F)c(F)c1F	none
O=C(COc1ccccc1Cl)NC(=O)NC1CCCC1	SF-1 act 53.0
C=CCNc1nc2c(c(=O)n(C)c(=O)n2C)n1CCCCCC	Jurkat tox 60K 82
CCCNc1ncnc2c1cnn2-c1ccc(OC)cc1	none (no result: Jurkat tox 60K, HEK293 NFkB inh)
COc1ccc(Nc2nccc3c2nnn3C)cc1	RORa activator 52.7
Cc1ccc(-c2noc(CSc3nc(N)cc(N)n3)n2)cc1	RORa activator 58, SF-1 act 61
Cn1c(=O)cc(N2CCc3ccccc32)[nH]c1=O	none
Cc1ccc(C(=O)CSc2ccccn2)cc1	SF-1 act 83.9
C=CCNc1nc2c(c(=O)n(C)c(=O)n2C)n1CC	none
CCNc1ccc(C(=O)OCC)cc1NC(=O)c1cccc(N(C)C)c1	HEK293 NFkB inh 42 (no result: Jurkat tox 60K)
CCOC(=O)N1CCN(C(=O)c2ccccc2-c2ccccc2)CC1	SF-1 act 60, Jurkat tox 60K 79
CCn1c(Cc2ccccc2)nnc1SCC(=O)Nc1ccccc1N1CCOCC1	none (no result: RORa activator, SF-1 act, Jurkat tox 60K, HEK293 NFkB inh)
O=C(CN1C(=O)NC2(CCCCCC2)C1=O)c1ccc2c(c1)OCCO2	SF-1 act 88.7
O=C(CSc1cn(Cc2ccccc2)c2ccccc12)Nc1nccs1	RORa activator 76, SF-1 act 84 (no result: MT1-MMP txn act)
CCN(CC)C(=O)Nc1cnc2ccccc2c1	none
CCCc1c(O)nc(SCCN(CCC)CCC)[nH]c1=O	none
COc1cccc2sc(Nc3nnc(-c4cccs4)o3)nc12	Jurkat tox 60K 47
O=C(CSc1nnc(-c2ccc(O)cc2)n1Cc1ccco1)c1cccs1	none
Cn1nnc2c(NCc3ccco3)nccc21	none (no result: Jurkat tox 60K)
N/C(=N\OC(=O)c1ccco1)c1ccccc1	MT1-MMP txn act 2 (no result: RORa activator, SF-1 act, Jurkat tox 60K, HEK293 NFkB inh)
COc1cccc(C2=NOC(C(=O)N3CCOCC3)C2)c1 (centres undefined)	SF-1 act 57
O=C(OCc1nc2ccccc2s1)C1CCN(S(=O)(=O)c2cccs2)CC1	none
Cc1cc(NC(c2cccnc2)c2ccc3cccnc3c2O)no1 (centres undefined)	Jurkat tox 60K 37
O=C(NCc1cccs1)c1nc2c(nnn2Cc2ccccc2Cl)c(=O)[nH]1	Jurkat tox 60K 40, HEK293 NFkB inh 53 (no result: MT1-MMP txn act)
CCCCC(CC)CNC(=O)c1ccc2c(c1)OCO2 (centres undefined)	none
O=C(Nc1ccc(Oc2ccccc2)cc1)C1CCN(c2c3c(nc4ncnn24)CCC3)CC1	none (no result: RORa activator, SF-1 act, Jurkat tox 60K, HEK293 NFkB inh)
CCn1cnc2sc(C(=O)N(Cc3ccc(N(C)C)cc3)Cc3ccco3)c(C)c2c1=O	none
O=C(NCC1CCCO1)c1coc2nc3ccccc3nc12 (centres undefined)	SF-1 act 57
Cc1cc(C)n2nc(Nc3ccccc3)cc2n1	MT1-MMP txn act 2, SF-1 act 62.2 (no result: Jurkat tox 60K)
COC(=O)C1=C(N)Oc2cc(C)n(Cc3cccnc3)c(=O)c2C1c1ccccc1OC (centres undefined)	none
O=C1OC(c2ccccc2)=N/C1=C\N1CCCCC1	none (no result: RORa activator, SF-1 act, Jurkat tox 60K, HEK293 NFkB inh)
COc1cccc(N2C(N)=NC(N)=NC2(C)C)c1	Jurkat tox 60K 66
O=C(Nc1ccc(-c2nc3ncccc3o2)cc1)c1ccc(Br)o1	none
O=C(CSc1ncn[nH]1)Nc1nnc(-c2ccccc2)s1	RORa activator 56
CCC(=O)Nc1ccc(NC(=O)c2ccco2)c(OC)c1	none
CN1CCN(C(=O)c2ccc(Cl)c(S(=O)(=O)N3CCCCC3)c2)CC1	none
Cc1cccc(CCNS(=O)(=O)c2ccc3c(c2)oc(=O)n3C)c1	none
COC(=O)c1c(C)[nH]c(C(=O)OCc2ccc(F)cc2)c1C	SF-1 act 59.8 (no result: Jurkat tox 60K, HEK293 NFkB inh)
Cc1ccc(NC(=O)COC(=O)c2ccc3c(c2)NC(=O)C2CCCN32)cc1 (centres undefined)	none
Cc1nnsc1C(=O)Nc1ccc(Cl)cc1	none (no result: RORa activator, SF-1 act, Jurkat tox 60K, HEK293 NFkB inh)
COc1ccc(-c2cc(C(=O)N3CCCCC3)no2)cc1OC	SF-1 act 76.8
C=CCn1c(N)c(C(=O)NCC2CCCO2)c2nc3ccccc3nc21 (centres undefined)	none
O=C(N=C1SCC(=O)N1c1ccccc1Cl)c1ccco1	RORa activator 62, SF-1 act 55
